Bioassay records as filed in PubChem.
This is a sample that favours compounds with a hit; in the whole collection about 0.95% have one here.
Diaphorase inh – counter-screen for diaphorase-based assays: diaphorase inhibitors and chemical oxidizers | diaphorase resazurin-to-resorufin fluorescence, NADH, 16 min; bacterial (C. kluyveri) enzyme, not human | inhibition, % at 20 µM | 190,000 tested, 0.69% active;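 active = primary screen inhibition at 20 µM above a set limit, cut at about 50% in these data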;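 note: plate controls were DMSO with full reaction for no effect and wells lacking NADH for full effect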
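Assay system – diaphorase enzyme from Clostridium kluyveri · Amount – diaphorase 0.14 U/mL (working solution) · Times – reaction incubation of 16 min at room temperature · Controls – No-NADH positive control and DMSO neutral control · Signal – resorufin fluorescence 544/590 nm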
HKDC1 inh – HKDC1 (human) hexokinase inhibition. 340,000 tested, 0.16% active. AID 493160. inhibition, % at 20 µM. recombinant HKDC1, G6PDH/diaphorase resazurin coupled fluorescence. Q2TB90;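 active = inhibition above about 35% when tested at 20 µM, limit read from the data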;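 note: plate controls were DMSO wells with enzyme for no effect and DMSO wells lacking enzyme for full effect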
Target sequence (Q2TB90 whole entry, looked up): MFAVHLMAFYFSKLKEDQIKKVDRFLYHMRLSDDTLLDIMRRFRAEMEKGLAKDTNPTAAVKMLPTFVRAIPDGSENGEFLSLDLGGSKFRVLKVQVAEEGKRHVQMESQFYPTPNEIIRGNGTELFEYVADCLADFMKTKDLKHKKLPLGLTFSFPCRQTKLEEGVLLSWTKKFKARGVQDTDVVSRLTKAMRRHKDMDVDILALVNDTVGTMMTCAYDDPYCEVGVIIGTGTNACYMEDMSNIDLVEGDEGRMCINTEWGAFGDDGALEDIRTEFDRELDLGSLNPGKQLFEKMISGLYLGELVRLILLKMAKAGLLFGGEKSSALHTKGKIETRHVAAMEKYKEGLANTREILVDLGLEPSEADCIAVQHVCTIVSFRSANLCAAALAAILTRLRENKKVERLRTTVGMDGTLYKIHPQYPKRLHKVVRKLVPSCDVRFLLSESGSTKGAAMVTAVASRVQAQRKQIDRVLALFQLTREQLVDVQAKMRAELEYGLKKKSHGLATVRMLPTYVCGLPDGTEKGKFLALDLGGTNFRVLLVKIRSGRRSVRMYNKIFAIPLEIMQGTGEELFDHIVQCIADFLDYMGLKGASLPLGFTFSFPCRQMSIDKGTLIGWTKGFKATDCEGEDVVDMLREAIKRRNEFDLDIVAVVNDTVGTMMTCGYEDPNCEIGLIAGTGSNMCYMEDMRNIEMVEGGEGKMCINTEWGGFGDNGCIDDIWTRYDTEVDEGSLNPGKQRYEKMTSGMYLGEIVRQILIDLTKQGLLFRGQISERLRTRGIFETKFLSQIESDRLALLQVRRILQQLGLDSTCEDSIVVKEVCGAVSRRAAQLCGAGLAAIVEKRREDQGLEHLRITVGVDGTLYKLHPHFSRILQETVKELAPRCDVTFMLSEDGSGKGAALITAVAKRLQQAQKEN
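Material – in-house recombinant HK5 (HKDC1) enzyme · Quantity – HKDC1 at 5 µg/mL · Buffer or medium – pH 8.0 Tris buffer with 10 mM MgCl2 · Reagent – glucose with 1 mM ATP · Dosing – single 20 µM dose · Times – reaction time 90 min, room temperature, protected from light · Technique – resorufin fluorescence at 613 nm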
G6PDH CS – L. mesenteroides G6PDH inhibition counter-screen; AID 1020; 200,000 tested, 0.12% active; inhibition, % at 5 µM; Purified L. mesenteroides G6PDH, diaphorase/resazurin coupled fluorescence, 45 min; in the data active = inhibition above about 50%
p97 ATPase inh – human p97 ATPase inhibition; P55072; recombinant p97 ATPase, Kinase-Glo ATP luminescence, 3 h; 220,000 tested, 0.42% active; inhibition, % at 8 µM; in the data active = inhibition above about 15%;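 note: 0% = DMSO vehicle and 100% = wells lacking enzyme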
UBC9 SUMO inh – inhibitors of human SUMOylation (UBC9); P63279; HTRF SUMOylation assay, SAE1/SAE2 + UBC9, in vitro; inhibition, % at 35 µM; 290,000 tested, 0.36% active; in the data active = inhibition above about 50%, passing the limit was not always enough
p97 confirm – human p97 ATPase inhibition, confirmation; recombinant p97 ATPase, Kinase-Glo ATP luminescence; 760 tested, 44% active; inhibition, % at 8 µM; shares compounds with p97 ATPase inh;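 active = percent inhibition of p97 ATPase above a set limit, the primary screen's mean plus 3 SD, cut at about 15% in these data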;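 note: 0% = DMSO wells and 100% = wells lacking p97 protein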
The depositor's hits bear a star; ? = inconclusive; · = no result shown.

SMILES | Diaphorase inh | HKDC1 inh | G6PDH CS | p97 ATPase inh | UBC9 SUMO inh | p97 confirm
CCOC(=O)c1c(NC(=S)NCC2CCCO2)sc(C)c1C (centres undefined) | 5.1 | -5.2 | 3.7 | 3.4 | -31.2 | ·
Cc1ccc(NC(=O)CN2C(=O)N/C(=C/c3cccn3-c3ccc(C(=O)O)cc3)C2=O)cc1 | 42.6 | 26.6 | -9.0 | 17.1* | · | 31.6*
Cc1[nH]n(-c2ccccc2)c(=O)c1C(c1cccc([N+](=O)[O-])c1O)c1c(C)[nH]n(-c2ccccc2)c1=O | 19.6 | 6.1 | -0.3 | 23.6* | 62.4* | 5.7
CC(C)(C)SCCNC(=O)Nc1ccccc1 | 10.4 | 15.2 | -0.1 | -2.8 | 4.5 | ·
O=C(c1ccc([N+](=O)[O-])cc1)N1CCN(C(=O)C2CCCCC2)CC1 | · | -1.5 | · | · | 19.0 | ·
CN(Cc1ccccc1)C(=O)CCn1c(=O)oc2ccccc21 | 7.2 | -7.8 | 1.0 | -2.9 | 7.6 | ·
OC1CNc2c(ccc3ccccc23)C1 (centres undefined) | · | 3.1 | · | · | · | ·
CC1CC(=O)c2c(cc3c(-c4c(O)cc(O)c5c(O)c6c(cc45)OC(C)CC6=O)c(O)cc(O)c3c2O)O1 (centres undefined) | 63.9* | 11.9 | 18.5 | 56.0* | ? | 49.4*
Cc1ccc(C)c(SCC(=O)OC/C(O)=C(\C#N)c2nc3ccccc3[nH]2)c1 | 10.9 | 0.5 | 3.6 | 18.0* | 40.9 | 39.9*
COc1ccc(N=Nc2c(C)[nH]c3ccccc23)cc1 | · | 1.0 | · | · | · | ·
O=C(O)CCc1nc(-c2ccc(Cl)cc2)no1 | 7.3 | -4.9 | 5.8 | 19.9* | -1.3 | 4.2
CCC(=O)NNc1nc2c(C)cc(C)cc2s1 | 7.6 | -4.4 | 1.9 | 15.2* | 9.1 | 6.2
Cn1c(=O)[nH]c(=O)c2c1nc(N/N=C/c1ccncc1)n2Cc1ccc(Cl)cc1 | · | 3.0 | · | 9.3 | 10.8 | ·
CCCC(C(=O)NC1CCCC1)N(CCN(CC)CC)C(=O)c1snc(C(N)=O)c1N (centres undefined) | · | -7.8 | · | · | 11.4 | ·
CCN1CCN(CCC(=O)Nc2ccc(F)c(F)c2)CC1 | · | -3.4 | · | · | 9.6 | ·
CC(OC(=O)Cn1cnc2ccccc2c1=O)C(=O)NCc1ccccc1 (centres undefined) | · | -4.5 | · | · | · | ·
CC(C)(CC(=O)O)Cc1nc(-c2ccc(Cl)cc2)no1 | 11.7 | -0.4 | -1.5 | 18.6* | -5.7 | 3.1
Cc1cc(/C=C2/C(=N)N3C(=NC2=O)SN=C3S(C)(=O)=O)c(C)n1-c1ccccc1F | 12.6 | 28.2 | 6.4 | 1.2 | 13.7 | ·
O=C(OCc1nnc(-c2ccc([N+](=O)[O-])cc2)o1)C1CCN(C(=O)c2ccc(F)cc2)CC1 | · | 4.7 | · | · | · | ·
O=C(CCn1c(=S)oc2ccccc21)NC1CCCCCC1 | · | -4.2 | · | 15.5* | 0.8 | 8.7
Nc1c(C(=O)Nc2ccccc2)sc2nc3c(c(-c4ccco4)c12)CCCC3 | 26.0 | 0.5 | 6.2 | -3.3 | 34.4 | ·
CN(C(=O)c1cccs1)C1(C)CCS(=O)(=O)C1 (centres undefined) | · | -7.5 | · | · | -2.0 | ·
COC(=O)CCC(=O)OC1(C)C(=O)C2=CN(CCCCO)C(c3ccc(OC)cc3)=CC2=C(Br)C1=O (centres undefined) | · | · | · | · | 38.7 | ·
CC(=O)Oc1cc2cccc(OC(C)=O)c(=O)c2c(OC(C)=O)c1OC(C)=O | 24.7 | 2.0 | 12.2 | 28.6* | 30.2 | 4.2
CC(C(=O)c1ccc(-c2ccccc2)cc1)[n+]1cccc(NC(=O)c2ccccc2)c1 (centres undefined) | · | -2.6 | · | 19.5* | 2.9 | 17.6*
SMILES | Diaphorase inh | HKDC1 inh | G6PDH CS | p97 ATPase inh | UBC9 SUMO inh | p97 confirm
C#CCOCCOCCOCCNc1nc(N2CCN(C(=O)[C@H](CCCCN)n3cc([C@@H](N)CC(C)C)nn3)CC2)nc(N2CCN(C(=O)[C@H](Cc3cc4ccccc4[nH]3)n3cc([C@@H](N)Cc4ccc(O)cc4)nn3)CC2)n1 | -86.7 | 7.8 | 7.8 | 20.6* | -0.6 | 16.5*
NC(=O)CC(NC(=O)Cc1cccc2ccccc12)c1ccc(NCCc2ccc(F)cc2)c([N+](=O)[O-])c1 (centres undefined) | · | -4.1 | · | · | 48.6 | ·
CC(C)C(C(=O)O)N1C(=O)/C(=C/c2cccn2C)SC1=S (centres undefined) | 19.6 | 9.4 | 10.2 | -1.3 | -1.5 | ·
CC(=O)N(C(C)=O)c1nc(-c2ccccc2)cn1/N=C/c1cccc([N+](=O)[O-])c1 | · | 3.8 | · | 17.8* | 12.7 | 23.6*
N#C/C(=C(/O)CCl)c1nc2ccccc2[nH]1 | 29.3 | 3.8 | -5.8 | 38.0* | -3.3 | 29.7*
COc1ccc(S(=O)(=O)N2CCC(C(=O)NC3CC3)CC2)cc1OC | · | -7.6 | · | · | 14.1 | ·
CCCC(C(=O)NC1CCCC1)N(CCCN1CCOCC1)C(=O)c1snc(C(N)=O)c1N (centres undefined) | 19.7 | -3.0 | 3.1 | 16.0* | 3.6 | 5.3
O=C(COc1ncnc2cc([N+](=O)[O-])ccc12)NCCc1ccc(Cl)cc1 | 24.8 | -4.7 | 1.1 | 15.4* | 0.3 | 8.8
